This is an account of results in ChEMBL document CHEMBL1268916, “Second generation 2-pyridyl biphenyl amide inhibitors of the hedgehog pathway” (Bioorg Med Chem Lett, 2010).

In brackets after ≈: the same amount, converted by molar mass.

Broadly, the IC50 is the concentration that gives 50% inhibition. Usually solubility (thermodynamic) stands for the concentration in solution at equilibrium with solid. As a reminder, the inhibition in vivo is the relative decrease from the control value, in per cent.

Cytochrome P450 2C9, sequence (P11712 whole entry): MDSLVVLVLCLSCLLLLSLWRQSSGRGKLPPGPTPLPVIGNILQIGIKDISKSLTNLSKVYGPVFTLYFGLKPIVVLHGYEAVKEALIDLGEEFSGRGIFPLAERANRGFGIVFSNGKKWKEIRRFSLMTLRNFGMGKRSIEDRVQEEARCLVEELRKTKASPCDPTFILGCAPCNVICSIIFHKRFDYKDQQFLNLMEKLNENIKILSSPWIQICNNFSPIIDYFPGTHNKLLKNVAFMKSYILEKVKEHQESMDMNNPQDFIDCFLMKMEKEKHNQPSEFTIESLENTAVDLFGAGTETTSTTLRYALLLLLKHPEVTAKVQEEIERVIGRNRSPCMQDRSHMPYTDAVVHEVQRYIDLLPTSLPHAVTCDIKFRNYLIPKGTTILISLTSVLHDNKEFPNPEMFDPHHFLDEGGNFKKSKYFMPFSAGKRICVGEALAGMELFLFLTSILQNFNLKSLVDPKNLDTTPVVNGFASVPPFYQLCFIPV

Test system in one data set: not listed separately
The data set is described as follows: Inhibition of Hedgehog signaling in human HEPM cells assessed as reduction in receptor-mediated Gli1 mRNA expression by reporter gene assay.
Conditions: not given
It is filed as cell-based.
On to `O=C(Nc1ccc(Cl)c(-c2ccccn2)c1)c1ccc(C(=O)N2CCS(=O)(=O)CC2)cc1Cl`, for which the IC50 came to 5 nM.

Regarding `Cc1nc(C(F)(F)F)ccc1C(=O)Nc1ccc(Cl)c(-c2ccccn2)c1`, the IC50 is 15 nM.

`CC(=O)N1CCN(c2ccc(C(=O)Nc3ccc(Cl)c(-c4ccccn4)c3)c(C)n2)CC1`: the IC50 is 5 nM.

Consider `CS(=O)(=O)c1ccc(C(=O)Nc2ccc(Cl)c(-c3ccccn3)c2)c(Cl)c1` [VISMODEGIB], for which the IC50 amounted to 3 nM.

For the compound `O=C(NCc1ccccc1)c1ccc(C(=O)Nc2ccc(Cl)c(-c3ccccn3)c2)c(Cl)c1`, the IC50 was 1 nM.

Regarding `CS(=O)(=O)Nc1ccc(C(=O)Nc2ccc(Cl)c(-c3ccccn3)c2)c(Cl)c1`, the IC50 was determined as 2 nM.

Turning to `CCN1CCN(c2ccc(C(=O)Nc3ccc(Cl)c(-c4ccccn4)c3)c(C)n2)CC1`, the IC50 amounted to 5 nM.

Test system in a further data set: not listed separately
Kind of data set: Plasma concentration in Calu-6 cells xenografted nude mouse PK/PD model at 75 mg/kg, po bid for 5 days measured 4 hrs post last dose relative to untreated control. Also noted: dose 75 mg/kg, route oral. It is filed as ADME, organism-based.
Conditions: not given
A digest of the protocol: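 Calu-6 tumor-bearing mice were dosed orally 75 mg/kg BID for five doses. Plasma was sampled 4 h after the last dose, at the same time as tumor harvest. Compound was given as free base or HCl salt, suspended in a methylcellulose/Tween or Labrafil-based vehicle.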
With `Cc1nc(C(F)(F)F)ccc1C(=O)Nc1ccc(Cl)c(-c2ccccn2)c1`, the concentration at 4 h was 15 µM.

In the case of `CC(=O)N1CCN(c2ccc(C(=O)Nc3ccc(Cl)c(-c4ccccn4)c3)c(C)n2)CC1`, the concentration at 4 h is 22 µM.

In turn, `CS(=O)(=O)Nc1ccc(C(=O)Nc2ccc(Cl)c(-c3ccccn3)c2)c(Cl)c1` returned a concentration at 4 h of 2.2 µM.

Test system in another data set: not listed separately
The data set is described as follows: Thermodynamic solubility at pH 1.0. It is filed as physicochemical. The conditions noted are these: buffer.
In the case of `O=C(Nc1ccc(Cl)c(-c2ccccn2)c1)c1ccc(C(=O)N2CCS(=O)(=O)CC2)cc1Cl`, the thermodynamic solubility came to 4300 µg/mL (≈ 8530 µM).

The compound `Cc1nc(C(F)(F)F)ccc1C(=O)Nc1ccc(Cl)c(-c2ccccn2)c1` gave a solubility (thermodynamic) of 1000 µg/mL (≈ 2550 µM).

`CC(=O)N1CCN(c2ccc(C(=O)Nc3ccc(Cl)c(-c4ccccn4)c3)c(C)n2)CC1` returned a thermodynamic solubility of 3200 µg/mL (≈ 7110 µM).

Consider `CS(=O)(=O)c1ccc(C(=O)Nc2ccc(Cl)c(-c3ccccn3)c2)c(Cl)c1` [VISMODEGIB], for which the thermodynamic solubility turned out to be 3500 µg/mL (≈ 8310 µM).

`CS(=O)(=O)Nc1ccc(C(=O)Nc2ccc(Cl)c(-c3ccccn3)c2)c(Cl)c1` came in with a thermodynamic solubility of 910 µg/mL (≈ 2090 µM).

The next data set concerns the target Cytochrome P450 2C9 (Homo sapiens, UniProt P11712). Kind of data set: Inhibition of CYP2C9. In kind it is ADME.
Conditions: not given
`O=C(Nc1ccc(Cl)c(-c2ccccn2)c1)c1ccc(C(=O)N2CCS(=O)(=O)CC2)cc1Cl` came in with a half-inhibitory concentration (IC50) of 9000 nM.

As for `Cc1nc(C(F)(F)F)ccc1C(=O)Nc1ccc(Cl)c(-c2ccccn2)c1`, the IC50 was > 20000 nM.

Compound `CC(=O)N1CCN(c2ccc(C(=O)Nc3ccc(Cl)c(-c4ccccn4)c3)c(C)n2)CC1` came in with a concentration for half-maximal inhibition (IC50) of 16000 nM.

Turning to `CS(=O)(=O)c1ccc(C(=O)Nc2ccc(Cl)c(-c3ccccn3)c2)c(Cl)c1` [VISMODEGIB], the 50% inhibitory concentration (IC50) is > 20000 nM.

`O=C(NCc1ccccc1)c1ccc(C(=O)Nc2ccc(Cl)c(-c3ccccn3)c2)c(Cl)c1` came in with a half-inhibitory concentration (IC50) of 1200 nM.

For the compound `CS(=O)(=O)Nc1ccc(C(=O)Nc2ccc(Cl)c(-c3ccccn3)c2)c(Cl)c1`, the IC50 turned out to be 8000 nM.

For `CCN1CCN(c2ccc(C(=O)Nc3ccc(Cl)c(-c4ccccn4)c3)c(C)n2)CC1`, the IC50 was > 20000 nM.

Test system in the next data set: not listed separately
The data set is described as follows: Inhibition of Hedgehog signaling in mouse S12 cells assessed as reduction in receptor-mediated Gli1 mRNA expression by reporter gene assay. It is filed as cell-based.
Conditions: not given
For the compound `O=C(Nc1ccc(Cl)c(-c2ccccn2)c1)c1ccc(C(=O)N2CCS(=O)(=O)CC2)cc1Cl`, the IC50 is 33 nM.

Turning to `Cc1nc(C(F)(F)F)ccc1C(=O)Nc1ccc(Cl)c(-c2ccccn2)c1`, the IC50 came to 42 nM.

Turning to `CC(=O)N1CCN(c2ccc(C(=O)Nc3ccc(Cl)c(-c4ccccn4)c3)c(C)n2)CC1`, the IC50 came to 22 nM.

Consider `CS(=O)(=O)c1ccc(C(=O)Nc2ccc(Cl)c(-c3ccccn3)c2)c(Cl)c1` [VISMODEGIB], for which the IC50 was found to be 13 nM.

Take `O=C(NCc1ccccc1)c1ccc(C(=O)Nc2ccc(Cl)c(-c3ccccn3)c2)c(Cl)c1`: the IC50 came out at 7 nM.

As to `CS(=O)(=O)Nc1ccc(C(=O)Nc2ccc(Cl)c(-c3ccccn3)c2)c(Cl)c1`, the IC50 was determined as 17 nM.

Take `CCN1CCN(c2ccc(C(=O)Nc3ccc(Cl)c(-c4ccccn4)c3)c(C)n2)CC1`: the 50% inhibitory concentration (IC50) is 160 nM.

Test system in the next data set: not listed separately
The data set is described as follows: Clearance in rat at 5 mg/kg, po or 1 mg/kg, iv. In kind it is ADME, organism-based. The conditions noted are these: in vivo. A digest of the protocol: (§1)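 Male rats received the TFA salt as a solution. The IV dose was 1 mg/kg in 80% PEG or in 5% DMSO/5% cremophor. The oral dose was 5 mg/kg in 60–80% PEG.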
In turn, `O=C(Nc1ccc(Cl)c(-c2ccccn2)c1)c1ccc(C(=O)N2CCS(=O)(=O)CC2)cc1Cl` showed a clearance of 35 mL/min/kg.

`Cc1nc(C(F)(F)F)ccc1C(=O)Nc1ccc(Cl)c(-c2ccccn2)c1` returned a clearance of 4.5 mL/min/kg.

With `CC(=O)N1CCN(c2ccc(C(=O)Nc3ccc(Cl)c(-c4ccccn4)c3)c(C)n2)CC1`, the clearance came to 2 mL/min/kg.

In the case of `CS(=O)(=O)c1ccc(C(=O)Nc2ccc(Cl)c(-c3ccccn3)c2)c(Cl)c1` [VISMODEGIB], the clearance is 3.7 mL/min/kg.

The compound `CS(=O)(=O)Nc1ccc(C(=O)Nc2ccc(Cl)c(-c3ccccn3)c2)c(Cl)c1` yielded a clearance of 2.4 mL/min/kg.

The subject of another data set is Mus musculus. Kind of data set: Inhibition of Hedgehog signaling in Calu-6 cells xenografted nude mouse PK/PD model assessed as reduction in Gli1 mRNA expression at 75 mg/kg, po bid for 5 days measured 4 hrs post last dose relative to untreated control. It is filed as functional. Particulars: Calu-6, po, in the assay text read “for 5 doses” for “for 5 days”. The method in brief:
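Nude mice bearing established Calu-6 tumors got 75 mg/kg by oral gavage BID for five doses. Tumors were harvested 4 h after the last dose. Stromal (murine) Gli1 mRNA was measured and expressed relative to vehicle-treated tumors. Compound was given as free base or HCl salt, suspended in a methylcellulose/Tween or Labrafil-based formulation.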
Regarding `Cc1nc(C(F)(F)F)ccc1C(=O)Nc1ccc(Cl)c(-c2ccccn2)c1`, the inhibition in vivo at 75 mg/kg was 40%.

As for `CC(=O)N1CCN(c2ccc(C(=O)Nc3ccc(Cl)c(-c4ccccn4)c3)c(C)n2)CC1`, the inhibition in vivo at 75 mg/kg came to 80%.

For the compound `CS(=O)(=O)c1ccc(C(=O)Nc2ccc(Cl)c(-c3ccccn3)c2)c(Cl)c1` [VISMODEGIB], the inhibition in vivo at 75 mg/kg is 90%.

Test system in the next data set: not listed separately
Kind of data set: Volume of distribution at steady state in rat at 5 mg/kg, po or 1 mg/kg, iv. The conditions noted are these: in vivo, read-out: Vdss. In kind it is ADME, organism-based. A digest of the protocol: as §1
Turning to `Cc1nc(C(F)(F)F)ccc1C(=O)Nc1ccc(Cl)c(-c2ccccn2)c1`, the Vd was found to be 0.95 L/kg.

With `CC(=O)N1CCN(c2ccc(C(=O)Nc3ccc(Cl)c(-c4ccccn4)c3)c(C)n2)CC1`, the Vd is 0.38 L/kg.

In the next data set the test system is Mus musculus. Kind of data set: Inhibition of Hedgehog signaling in Calu-6 cells xenografted nude mouse PK/PD model assessed as reduction in Gli1 mRNA expression at 75 mg/kg, po bid for 5 doses measured 4 hrs post last dose relative to untreated control. Particulars: Calu-6, po.
Consider `CS(=O)(=O)Nc1ccc(C(=O)Nc2ccc(Cl)c(-c3ccccn3)c2)c(Cl)c1`, for which the inhibition in vivo at 75 mg/kg amounted to 25%.

A further data set deals with Cytochrome P450 3A4 (Homo sapiens, UniProt P08684). Kind of data set: Inhibition of CYP3A4. In kind it is ADME.
Cytochrome P450 3A4, sequence (P08684 whole entry): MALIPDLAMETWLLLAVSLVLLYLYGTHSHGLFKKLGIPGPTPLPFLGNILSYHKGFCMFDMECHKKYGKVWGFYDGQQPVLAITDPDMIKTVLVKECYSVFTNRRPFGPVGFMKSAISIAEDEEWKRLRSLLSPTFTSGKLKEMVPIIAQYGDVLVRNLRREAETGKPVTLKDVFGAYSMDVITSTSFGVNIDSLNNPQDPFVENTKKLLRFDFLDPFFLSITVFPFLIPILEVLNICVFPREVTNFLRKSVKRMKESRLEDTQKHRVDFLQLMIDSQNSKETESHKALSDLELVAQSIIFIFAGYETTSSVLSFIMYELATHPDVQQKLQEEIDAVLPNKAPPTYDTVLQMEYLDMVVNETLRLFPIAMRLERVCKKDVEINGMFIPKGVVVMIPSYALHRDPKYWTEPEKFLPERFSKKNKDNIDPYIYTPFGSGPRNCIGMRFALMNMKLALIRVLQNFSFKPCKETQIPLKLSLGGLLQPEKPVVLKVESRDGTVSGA
Conditions: not given
Take `O=C(Nc1ccc(Cl)c(-c2ccccn2)c1)c1ccc(C(=O)N2CCS(=O)(=O)CC2)cc1Cl`: the IC50 is > 20000 nM.

For the compound `Cc1nc(C(F)(F)F)ccc1C(=O)Nc1ccc(Cl)c(-c2ccccn2)c1`, the IC50 is > 20000 nM.

`CC(=O)N1CCN(c2ccc(C(=O)Nc3ccc(Cl)c(-c4ccccn4)c3)c(C)n2)CC1`: the IC50 was > 20000 nM.

For `CS(=O)(=O)c1ccc(C(=O)Nc2ccc(Cl)c(-c3ccccn3)c2)c(Cl)c1` [VISMODEGIB], the IC50 was > 20000 nM.

Take `O=C(NCc1ccccc1)c1ccc(C(=O)Nc2ccc(Cl)c(-c3ccccn3)c2)c(Cl)c1`: the IC50 was > 20000 nM.

As for `CS(=O)(=O)Nc1ccc(C(=O)Nc2ccc(Cl)c(-c3ccccn3)c2)c(Cl)c1`, the IC50 is > 20000 nM.

Turning to `CCN1CCN(c2ccc(C(=O)Nc3ccc(Cl)c(-c4ccccn4)c3)c(C)n2)CC1`, the IC50 is > 20000 nM.

Test system in another data set: not listed separately
Kind of data set: Thermodynamic solubility at pH 6.5. The conditions noted are these: buffer. In kind it is physicochemical.
Take `O=C(Nc1ccc(Cl)c(-c2ccccn2)c1)c1ccc(C(=O)N2CCS(=O)(=O)CC2)cc1Cl`: the thermodynamic solubility was determined as 60 µg/mL (≈ 119 µM).

On to `Cc1nc(C(F)(F)F)ccc1C(=O)Nc1ccc(Cl)c(-c2ccccn2)c1`, for which the solubility (thermodynamic) was 2 µg/mL (≈ 5.1 µM).

Compound `CC(=O)N1CCN(c2ccc(C(=O)Nc3ccc(Cl)c(-c4ccccn4)c3)c(C)n2)CC1` showed a solubility (thermodynamic) of 6 µg/mL (≈ 13.3 µM).

On to `CS(=O)(=O)c1ccc(C(=O)Nc2ccc(Cl)c(-c3ccccn3)c2)c(Cl)c1` [VISMODEGIB], for which the solubility (thermodynamic) stood at 10 µg/mL (≈ 23.7 µM).

`CS(=O)(=O)Nc1ccc(C(=O)Nc2ccc(Cl)c(-c3ccccn3)c2)c(Cl)c1` returned a thermodynamic solubility of 1 µg/mL (≈ 2.29 µM).
